The values below come from paper PMC4752335 (European journal of medicinal chemistry, 2015).

One data set deals with T1, rat brain FAAH (Rattus norvegicus, UniProt P97612).
T1 sequence (P97612 1-579): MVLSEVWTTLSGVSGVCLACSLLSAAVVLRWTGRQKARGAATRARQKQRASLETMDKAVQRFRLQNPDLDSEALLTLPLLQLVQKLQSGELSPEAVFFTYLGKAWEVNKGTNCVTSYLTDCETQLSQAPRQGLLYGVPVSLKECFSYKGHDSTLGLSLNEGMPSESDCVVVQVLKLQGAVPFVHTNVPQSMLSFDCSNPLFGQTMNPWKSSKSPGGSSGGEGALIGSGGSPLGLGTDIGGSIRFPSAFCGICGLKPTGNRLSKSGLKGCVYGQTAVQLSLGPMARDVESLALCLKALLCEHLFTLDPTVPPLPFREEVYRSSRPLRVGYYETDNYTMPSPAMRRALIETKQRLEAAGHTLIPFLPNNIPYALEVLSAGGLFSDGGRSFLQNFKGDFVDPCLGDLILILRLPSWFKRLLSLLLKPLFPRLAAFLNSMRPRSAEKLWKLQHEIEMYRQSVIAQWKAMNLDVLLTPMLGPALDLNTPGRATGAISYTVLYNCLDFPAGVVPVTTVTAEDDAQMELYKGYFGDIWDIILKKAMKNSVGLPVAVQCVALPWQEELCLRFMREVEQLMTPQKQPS
The experiment in a line: In vitro rat FAAH radiometric assay. It is filed as biochemical.

The target in a further data set is T2, ovine COX-1 (Ovis aries, UniProt P05979).
T2 sequence (P05979 25-600): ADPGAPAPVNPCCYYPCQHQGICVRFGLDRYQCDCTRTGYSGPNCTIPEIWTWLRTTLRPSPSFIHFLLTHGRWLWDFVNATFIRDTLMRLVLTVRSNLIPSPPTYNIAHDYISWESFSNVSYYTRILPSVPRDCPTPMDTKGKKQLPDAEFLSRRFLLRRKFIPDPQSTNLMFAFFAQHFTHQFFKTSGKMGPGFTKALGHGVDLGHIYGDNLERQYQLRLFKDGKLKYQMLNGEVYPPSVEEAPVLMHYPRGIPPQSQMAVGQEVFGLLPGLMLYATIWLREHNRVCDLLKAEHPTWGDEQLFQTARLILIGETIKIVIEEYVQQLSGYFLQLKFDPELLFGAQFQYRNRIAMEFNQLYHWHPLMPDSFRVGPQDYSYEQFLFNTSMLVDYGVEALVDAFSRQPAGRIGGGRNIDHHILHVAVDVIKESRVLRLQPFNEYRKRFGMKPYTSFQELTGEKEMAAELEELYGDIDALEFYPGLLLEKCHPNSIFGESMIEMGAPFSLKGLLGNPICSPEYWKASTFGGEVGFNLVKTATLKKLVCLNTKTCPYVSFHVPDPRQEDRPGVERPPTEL
Description: In vitro COX assay. Format: biochemical. To be noted: for increase in potency toward COX-1: compared to 10a; for decrease in potency toward COX-1: compared to 10r.

For data set [1], the system named is panel of >90 biologically relevant receptors, enzymes and ion channels. To be noted: cited from earlier work.
In the next data set the test system is FAAH and COX. The settings on record: mice; cited from earlier work.
A further data set relates to mouse models of IBD. To be noted: cited from earlier work.
For another data set, the target named is T3, human recombinant COX-2 (Homo sapiens, UniProt P35354).
T3 sequence (P35354 18-604): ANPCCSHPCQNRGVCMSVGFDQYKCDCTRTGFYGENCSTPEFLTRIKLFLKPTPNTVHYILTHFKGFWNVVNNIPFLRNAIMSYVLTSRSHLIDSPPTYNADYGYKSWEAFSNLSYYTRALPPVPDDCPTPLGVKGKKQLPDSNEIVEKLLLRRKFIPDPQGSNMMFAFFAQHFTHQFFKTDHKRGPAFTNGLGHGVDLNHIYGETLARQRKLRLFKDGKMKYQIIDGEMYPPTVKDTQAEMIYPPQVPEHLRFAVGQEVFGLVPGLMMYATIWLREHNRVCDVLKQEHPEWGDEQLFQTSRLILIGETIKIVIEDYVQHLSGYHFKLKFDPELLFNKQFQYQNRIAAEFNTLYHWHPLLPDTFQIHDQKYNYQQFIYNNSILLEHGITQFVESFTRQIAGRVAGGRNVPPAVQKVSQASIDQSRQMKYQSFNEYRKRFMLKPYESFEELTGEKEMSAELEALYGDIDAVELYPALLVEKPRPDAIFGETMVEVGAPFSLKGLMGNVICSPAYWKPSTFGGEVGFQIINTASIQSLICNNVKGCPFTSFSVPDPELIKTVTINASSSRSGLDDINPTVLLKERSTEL
The experiment in a line: In vitro COX assay. Format: biochemical. The settings on record: compared to 10r.

For data set [2], the system named is COX products (6-keto-PGF1α, TXB2) and FAAH substrate OEA in plasma. It is filed as in vivo. To be noted: mice, 1 mg/kg intravenous, 1 h, vs vehicle. Summed up:
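Mice, randomised in groups of 6 and handled blind, were decapitated under anaesthesia 1 h after a 1 mg/kg intravenous dose. Heparinised cardiac blood (0.3 mL) was spun at 2000×g for 30 min to give plasma. OEA was extracted with cold acetone containing [²H₄]-OEA and quantified by LC/MS (MRM) against a 1 nM–10 µM calibration curve. 6-keto-PGF1α and […] were measured by ELISA kit. Values are mean ± s.e.m. (n=6), compared with vehicle by two-tailed Student's t test.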

Data set [3] deals with panel of >90 biologically relevant receptors, enzymes and ion channels. The experiment in a line: Off-target panel of >90 biologically relevant targets. The settings on record: Table S1.

Turning to `CC(C(=O)O)c1ccc(-c2cccc(OC(=O)NC3CCC3)c2)c(F)c1` (racemic) [Compound 10c, (±)-2-[4-[3-(cyclobutylcarbamoyloxy)phenyl]-3-fluoro-phenyl]propanoic acid], on rat brain FAAH (compared to 10a), the “loss in potency against FAAH” value is on record as 10 fold. Besides, on ovine COX-1, the “increase in potency toward COX-1” value is 10 fold.
Consider `CC(C(=O)O)c1ccc(-c2cccc(OC(=O)NCC3CCCCC3)c2)c(F)c1` (racemic) [Compound 10e, (±)-2-[4-[3-(cyclohexylmethylcarbamoyloxy)phenyl]-3-fluoro-phenyl]propanoic acid], for which the “increase in potency toward FAAH” value at rat brain FAAH (compared to 10a) came out at 23 fold. The “increase in potency toward COX-1” value on ovine COX-1 is 10 fold.
In the same order, the values of `CC(C(=O)O)c1ccc(-c2cccc(OC(=O)NCCC3CCCCC3)c2)c(F)c1` (racemic) [Compound 10f, (±)-2-[4-[3-(2-cyclohexylethylcarbamoyloxy)phenyl]-3-fluoro-phenyl]propanoic acid] are 400 fold and 50 fold.
As to `CC(C(=O)O)c1ccc(-c2cccc(OC(=O)NCc3ccccc3)c2)c(F)c1` (racemic) [Compound 10j, (±)-2-[4-[3-(benzylcarbamoyloxy)phenyl]-3-fluoro-phenyl]propanoic acid], the “increase in potency toward FAAH” value on rat brain FAAH (compared to 10i) is recorded as 10 fold.
Turning to `CCCCCCNC(=O)Oc1cccc(-c2ccc(C(C)C(=O)O)cc2F)c1` (racemic) [Compound 10r, (±)-2-[3-fluoro-4-[3-(hexylcarbamoyloxy)phenyl]phenyl]propanoic acid], the “off-target activities on a panel of >90 biologically relevant targets” value in data set [1] was “no off-target activities”. Besides, the “engagement of intended targets after oral administration” value in the data set with FAAH and COX is recorded as “effectively engages its intended targets”. Also, the “anti-inflammatory effects in mouse models of IBD” value in the data set with mouse models of IBD was “profound anti-inflammatory effects”. In addition, the COX-dependent gastric toxicity result with mouse models of IBD (mouse) is “without causing COX-dependent gastric toxicity”.
As for `CCCCCCNC(=O)Oc1cccc(-c2ccc(C(C)CO)cc2F)c1` (racemic) [Compound 12, (±)-[3-[2-fluoro-4-(2-hydroxy-1-methyl-ethyl)phenyl]phenyl] N-hexylcarbamate], the “increase in potency toward FAAH” value on rat brain FAAH (compared to 10r) amounted to 10 fold. Further, the “decrease in potency toward COX-1” value on ovine COX-1 was 100 fold.
`CCCCCCNC(=O)Oc1ccccc1-c1ccc(C(C)C(=O)O)cc1F` (racemic) [Compound 15a, (±)-2-[3-fluoro-4-[2-(hexylcarbamoyloxy)phenyl]phenyl]propanoic acid]: on rat brain FAAH (compared to 10r), the “decrease in potency toward FAAH” value stood at 70 fold. The “decrease in potency toward COX-1” value on ovine COX-1 is 60 fold.
For the compound `CCCCCCNC(=O)Oc1cccc(-c2ccc(C(C)C(=O)O)cc2C(F)(F)F)c1` (racemic) [Compound 29c, (±)-2-[4-[3-(hexylcarbamoyloxy)phenyl]-3-(trifluoromethyl)phenyl]propanoic acid], at human recombinant COX-2, the “increase in potency toward COX-2” value stood at 2 fold. In addition, at rat brain FAAH (compared to 10r), the “increase in potency toward FAAH” value was 6 fold.
Take `CCCCCCNC(=O)Oc1cccc(-c2ccc(C(C)C(=O)O)cc2)c1` (racemic) [Compound 29e, (±)-2-[4-[3-(hexylcarbamoyloxy)phenyl]phenyl]propanoic acid]: on rat brain FAAH (compared to 10r), the “increase in potency toward FAAH” value is on record as 10 fold.
Regarding `CCCCCCNC(=O)Oc1cccc(-c2ccc([C@H](C)C(=O)O)cc2F)c1` [(+)-10r, (+)-2-[3-fluoro-4-[3-(hexylcarbamoyloxy)phenyl]phenyl]propanoic acid], in data set [2], the “plasma level of 6-keto-PGF1α (stable metabolite of prostacyclin)” value is “lowered”, the “plasma level of TXB2 (stable metabolite of TXA2)” value was “lowered” and the “plasma level of the FAAH substrate OEA” value is “increased”. Moreover, in data set [3], the “off-target activities on a panel of >90 biologically relevant receptors, enzymes (including NAAA) and ion channels” value is listed as “no off-target activities”.
As for `CCCCCCNC(=O)Oc1cccc(-c2ccc(CC(=O)O)cc2F)c1` [Compound 18b, 2-[3-fluoro-4-[3-(hexylcarbamoyloxy)phenyl]phenyl]acetic acid], the “decrease in potency toward FAAH” value at rat brain FAAH (compared to 10r) amounted to 2 fold. Further, the “decrease in potency toward COX-1” value at ovine COX-1 is reported as 180 fold.
Turning to `CCCCCCNC(=O)Oc1cccc(-c2ccc(C(=O)O)cc2F)c1` [Compound 21c, 3-fluoro-4-[3-(hexylcarbamoyloxy)phenyl]benzoic acid], on rat brain FAAH (compared to 10r), the “decrease in potency toward FAAH” value was 3 fold.
